Screening results (PubChem BioAssay)
A selection: hits, their analogues and other compounds. The true share with any hit is near 6.4%.
CHOP inh: inhibitors of CHOP promoter induction, primary screen, cell-based, unfolded protein response, luciferase reporter; CHO-K1 CHOP-promoter luciferase, tunicamycin-induced, 15-18 h; inhibition, % at 10 µM; actives 3.8% (n = 220,000);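 active = compounds that reduced the stress-induced luciferase reporter signal by more than about 70% of percent inhibition, limit read from the data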
TbMetRS inhib: T. brucei MetRS inhibitors, primary screen, biochemical, luminescence | purified T. brucei MetRS, ATP depletion, Kinase-Glo luminescence | inhibition, % at 11.9 µM | actives 0.4% (n = 360,000) | AID 624268, 2012;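 active = inhibition above a per-plate cutoff of the control wells' mean inhibition plus 3 SD, cut at about 5.5% in these data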
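System: purified T. brucei MetRS enzyme / Detection: Kinase-Glo luciferase luminescence reporting remaining unconsumed ATP / Medium: HEPES buffer with MgCl2, KCl, DTT, spermine, BSA, pyrophosphatase / Replication: singlicate, one well per compound / Evaluation: percent inhibition relative to median high and low control wells / Schedule: 2 h aminoacylation at 25 °C after 15 min preincubation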
WT yeast gro inh: growth inhibition of WT strain, primary screen, mitochondrial fusion inhibitor project, WT and mutant strains, chemical genetic; mitochondrial fusion phenotypic screen; inhibition, % at 10 µM; actives 2.1% (n = 190,000); AID 1362, 2008; in the data active = inhibition above about 58%; tested in S. cerevisiae
EBV gp42 block: Epstein-Barr virus gp42 inhibitors, primary screen, biochemical, uHTS, fluorescence polarization; Fluorescence polarization binding assay, mP read-out; inhibition, % (tested at 21.74 µM); actives 0.42% (n = 220,000); in the data active = inhibition above about 50%
Target sequence (Q1HVG2 whole entry, looked up): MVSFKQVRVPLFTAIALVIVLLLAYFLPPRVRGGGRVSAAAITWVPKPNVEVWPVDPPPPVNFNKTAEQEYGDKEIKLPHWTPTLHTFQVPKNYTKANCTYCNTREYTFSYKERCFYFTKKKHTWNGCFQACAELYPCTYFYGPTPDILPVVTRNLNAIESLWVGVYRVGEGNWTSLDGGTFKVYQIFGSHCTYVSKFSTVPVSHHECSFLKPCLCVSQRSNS
GRIN3A LBD mod: binders of NR3A ligand-binding domain, primary screen, biophysical, differential scanning fluorimetry, uHTS. actives 2.5% (n = 340,000). Tm shift relative to glycine control, % at 25 µM. NR3A LBD differential scanning fluorimetry, Tm shift; 0% = protein alone, 100% = glycine-bound protein. Glutamate receptor ionotropic, NMDA 3A (GRIN3A) ligand-binding domain;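 active = melting temperature shift of at least 10% of the positive control shift, at one fixed dose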
MPTP inh: mitochondrial permeability transition pore inhibitors, primary screen, biochemical, isolated mouse mitochondria, absorbance; Ca2+ swelling absorbance, 30 min; inhibition, % at 10 µM; actives 1.4% (n = 360,000);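 active = inhibition of 50% or more, scaled per plate between neutral and stimulator controls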
Of the large screens only hits and unclear results are named; the others gave an inactive call.

Cc1ccc2nc(N3CCN(Cc4nnnn4Cc4ccccc4)CC3)c(C#N)cc2c1	CHOP inh 92
O=C(O)CCn1cc(C2CC(c3ccccc3)=NN2c2ccccc2)c(-c2ccccc2)n1 (configuration not stated)	CHOP inh 80
Cc1ccc(C(=O)CSc2nnc(-c3c[nH]c4ccccc34)o2)cc1	CHOP inh 94.8
CC1=CCC2C(=O)N(CCc3c[nH]c4ccccc34)C(=O)C2C1 (configuration not stated)	none
CN(Cc1ccccc1)S(=O)(=O)c1nnc(NC(=O)c2ccc(F)cc2)s1	none (no result: CHOP inh, WT yeast gro inh, EBV gp42 block)
C#CCn1cc(/C=N/NC(=O)c2cc3ccccc3o2)c2ccccc21	GRIN3A LBD mod 13.1
CN1CCS/C1=C\C=C1/SC(=S)N(CC(=O)O)C1=O	none
Cc1ccccc1NC(=S)NCc1cccn1C	none
Cc1ccc(NC(=O)c2nc[nH]c2C(=O)NCCCCCCNC(=O)c2[nH]cnc2C(=O)Nc2ccc(C)cc2)cc1	GRIN3A LBD mod 20 (no result: CHOP inh, WT yeast gro inh, EBV gp42 block)
O=C(O)CSc1cn(Cc2ccccc2)c2ccccc12	none (no result: CHOP inh, WT yeast gro inh, EBV gp42 block)
COc1ccc(OC)c(/C=N/NC(=O)CCc2c(C)n[nH]c2C)c1	none (no result: WT yeast gro inh)
Cc1ccsc1/C=N/Nc1cccc(C(=O)O)c1	CHOP inh 89.0, GRIN3A LBD mod 20.5
O=C1NN(CCO)C(=S)Nc2ccccc21	none (no result: CHOP inh, WT yeast gro inh, EBV gp42 block, GRIN3A LBD mod)
CC1=CC2=NC(=O)/C(=C\c3cc(C)n(-c4ccc(F)cc4)c3C)C(=N)N2O1	none
O=C(NCCc1csc(-c2cccnc2)n1)c1c(F)cccc1F	none (no result: WT yeast gro inh)
COC(=O)Cc1ccc(NC(=S)NCCC(C)C)cc1	none
COc1cc(/C=N/n2cnnc2)ccc1OCc1ccc(C)cc1	none
COc1cc2cc(C(=O)Nc3ccc4c(c3)OCCO4)[nH]c2cc1OC	GRIN3A LBD mod 11 (no result: CHOP inh, WT yeast gro inh, EBV gp42 block)
COc1ccc(CCN(C(=O)C(F)(F)F)C(C(=O)NC2CCCC2)c2cccs2)cc1 (configuration not stated)	CHOP inh 80
Cc1ccc2[nH]c3c(N4CCN(Cc5ccc6c(c5)OCO6)CC4)ncnc3c2c1	none (no result: TbMetRS inhib, GRIN3A LBD mod, MPTP inh)
S=C(NCCNC(=S)Nc1ccccc1)Nc1ccccc1	none (no result: CHOP inh, WT yeast gro inh, EBV gp42 block)
Cc1cc(O)c(-c2cc(C(=O)Nc3sc4c(c3C(=O)NCc3ccco3)CCC4)[nH]n2)cc1C	none (no result: WT yeast gro inh)
CC(C)c1c(C(=O)N/N=C/c2c[nH]c3ccccc23)nnn1-c1nonc1N	GRIN3A LBD mod 38 (no result: CHOP inh, WT yeast gro inh, EBV gp42 block)
Cc1ccc(C(=O)NC(=S)Nc2cccc(NC(=O)c3ccccc3Cl)c2)cc1[N+](=O)[O-]	none
CCCCCn1c(=O)c(-c2nc3ccccc3[nH]2)c(O)c2ccccc21	CHOP inh 85.7
O=C(Nc1ccccc1)N1CCCC(c2nc(-c3ccc(F)cc3)no2)C1 (configuration not stated)	none
CCCC1Cc2c(sc(NC(=S)NC(=O)c3ccccc3)c2C#N)CO1 (configuration not stated)	CHOP inh 86 (no result: TbMetRS inhib, GRIN3A LBD mod, MPTP inh)
Cn1c(=O)[nH]c(=O)c2c1nc(NCCc1ccccc1)n2CC(O)COc1ccccc1 (configuration not stated)	none
COc1ccc(CCNS(=O)(=O)c2cn(C)nc2C)cc1OC	none (no result: CHOP inh, WT yeast gro inh, EBV gp42 block)
COc1cc(OC)cc(C(=O)Nc2ccc(C(=O)Nc3ccccc3OC)cc2)c1	GRIN3A LBD mod 34.7 (no result: CHOP inh, WT yeast gro inh, EBV gp42 block)
CCOc1ccc(C(C(=O)NC2CCCCC2)N(C(=O)Cc2cccs2)c2ccc(-n3cnnn3)c(OC)c2)cc1 (configuration not stated)	CHOP inh 84
c1ccc2c(c1)CCN(c1nc3ccccc3n3cnnc13)C2	CHOP inh 70.5
CCc1c(-c2n[nH]c(=S)n2Cc2ccccc2)csc1C	none
C/C(=N\NC(=O)c1c[nH]c2ccccc12)c1ccc(C)s1	GRIN3A LBD mod 15 (no result: CHOP inh, WT yeast gro inh, EBV gp42 block)
COc1cc(OC)cc(C(=O)OCc2cc3ccccc3[nH]c2=O)c1	CHOP inh 85
Cc1nn(-c2ccc(F)cc2)c(Cl)c1/C=N/NC(=O)c1cccs1	CHOP inh 93.4
COc1cc(OC)nc(Oc2cccc(Cl)c2C)n1	none (no result: CHOP inh, WT yeast gro inh, EBV gp42 block)
O=C(N/N=C/c1ccc(N2CCOCC2)s1)c1ccccc1Cl	none (no result: WT yeast gro inh)
CC1=Nc2ccccc2/C1=C/c1nc(-c2ccc(C)s2)oc1O	GRIN3A LBD mod 20
CCCCCCC1CC(CSc2ncn[nH]2)OC1=O (configuration not stated)	GRIN3A LBD mod 15
O=C(NN=Cc1ccc2c(c1)OCO2)C1CC1	none (no result: CHOP inh, WT yeast gro inh, EBV gp42 block)
CCOC(=O)N1CCN(c2c(NCC3CCCO3)c(=O)c2=O)CC1 (configuration not stated)	none
CC(=O)Nc1cccc(-c2nc3ccc(NC(C)=O)cc3s2)c1	GRIN3A LBD mod 16.1
Fc1ccc(-c2n[nH]c(=S)n2Cc2ccccc2)cc1	none (no result: CHOP inh, WT yeast gro inh, EBV gp42 block)
COc1cccc(OC)c1C(=O)N1CCN(S(=O)(=O)c2ccccc2)CC1	none
CCCNC(=S)Nc1ccc(S(N)(=O)=O)cc1	none
CCCN(CC(=O)Nc1ccccc1C)C(=O)c1ccc(N2CCOCC2)c([N+](=O)[O-])c1	none (no result: CHOP inh, WT yeast gro inh, EBV gp42 block)
Cc1ccc(-c2[nH]ncc2/C=C(\C#N)C(=O)NC2CCCCC2)cc1	CHOP inh 71.6
N=C1SCC(=O)N1c1ccc(Cl)cc1	none (no result: CHOP inh, WT yeast gro inh, EBV gp42 block)
O=C1Nc2ccccc2N2CCCC12 (configuration not stated)	none (no result: TbMetRS inhib, GRIN3A LBD mod, MPTP inh)
CCc1nnc(NC(=O)CCC(=O)N2CCN(Cc3cc(Cl)ccc3OC)CC2)s1	none
Nc1ccc2oc(-c3ccccc3Cl)nc2c1	none
O=C(/C=C/[C@H]1O[C@@H](n2ccc(=O)[nH]c2=O)[C@H](O)[C@@H]1O)NCCc1cccs1	none (no result: CHOP inh, WT yeast gro inh, EBV gp42 block, GRIN3A LBD mod)
COc1ccc(CNC(=O)c2csc(Cc3ccc(Cl)cc3)n2)cc1	CHOP inh 72
CC(C)(C)c1ccc(-c2nnc(NC(=O)c3ccccc3)s2)cc1	none
COC(=O)C(CCSC)NC(=O)CNS(=O)(=O)c1ccc(Br)cc1 (configuration not stated)	CHOP inh 80.5
CCOc1ccc(NC(=O)CCC(=O)NNC(=O)Nc2ccc(Cl)cc2)cc1	GRIN3A LBD mod 12
Nc1nc(-c2ccccc2)ns1	GRIN3A LBD mod 12.6 (no result: CHOP inh, WT yeast gro inh, EBV gp42 block)
CCN1C(=O)S/C(=C/c2c(OCc3ccc(C(=O)O)cc3)ccc3ccccc23)C1=O	WT yeast gro inh 73
COc1ccc(CC(=O)c2ccccc2C(=O)O)cc1	none (no result: GRIN3A LBD mod)
COc1ccc(Oc2cccc(Cl)c2CNC(=O)c2ccccc2C(=O)O)cc1	none (no result: WT yeast gro inh)
Nc1ccc(N=Nc2ccc(O)cc2)c(N)n1	none (no result: CHOP inh, WT yeast gro inh, EBV gp42 block)
Cn1c(SCc2ccc(Cl)cc2)nc(C(F)(F)F)cc1=O	CHOP inh 73
CCN(CC)S(=O)(=O)c1cc(C(=O)Nc2cc(Cl)ccc2N2CCN(C)CC2)ccc1Cl	WT yeast gro inh 65
